Results reported in ChEMBL document CHEMBL1649583 (Antimicrob Agents Chemother, 2009).
Converted amounts (≈) assume the structure as drawn.

How the values were obtained:
Homo sapiens [1] = assay: Absorption rate constant in human adults with pulmonary tuberculosis at 600 mg administered daily for 7 days; type: ADME, organism-based; conditions: in vivo, 168 h
How it was run: (§1)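 Adults with pulmonary TB (once daily n=10, twice daily n=9) fasted overnight before the fifth morning dose. Plasma was drawn at steady state predose and 1, 2, 4, 8, 12, 18 and 24 h after dosing, stored at -80°C, and assayed by validated HPLC (standards 0.5–30 μg/ml). ka comes from a one-compartment NPAG population model fitted per regimen, reported as the median of individual Bayesian estimates.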

[2] = Elimination rate constant in human adults with pulmonary tuberculosis at 600 mg administered daily for 7 days; type: ADME, organism-based; conditions: in vivo
How it was run: (§2)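 Plasma was drawn at steady state, predose and at 1, 2, 4, 8, 12, 18 and 24 h, and stored at -80°C. Assay was validated HPLC with 0.5–30 μg/ml standards. A one-compartment population model (NPAG) gave median individual Bayesian estimates; other parameters came from standard equations.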

[3] = Elimination half life in human adults with pulmonary tuberculosis at 600 mg administered daily for 7 days; type: ADME, organism-based; conditions: in vivo, read-out: beta t1/2 (converted); how it was run: as §2
[4] = Apparent oral clearance in human adults with pulmonary tuberculosis at 600 mg administered daily for 7 days; type: ADME, organism-based; conditions: in vivo; how it was run: as §2
[5] = Cmax in human adults with pulmonary tuberculosis at 600 mg administered daily for 7 days; type: ADME, organism-based; parameters: dose 600 mg; conditions: in vivo; how it was run: as §2
[6] = Tmax in human adults with pulmonary tuberculosis at 600 mg administered daily for 7 days; type: ADME, organism-based; conditions: in vivo; how it was run: as §2
Homo sapiens [7] = assay: Absorption rate constant in human adults with pulmonary tuberculosis at 600 mg administered twice daily for 7 days; type: ADME, organism-based; conditions: in vivo, 168 h; how it was run: as §1
[8] = Elimination rate constant in human adults with pulmonary tuberculosis at 600 mg administered twice daily for 7 days; type: ADME, organism-based; conditions: in vivo; how it was run: as §2
[9] = Elimination half life in human adults with pulmonary tuberculosis at 600 mg administered twice daily for 7 days; type: ADME, organism-based; conditions: in vivo, read-out: beta t1/2 (converted); how it was run: as §2
[10] = Apparent oral clearance in human adults with pulmonary tuberculosis at 600 mg administered twice daily for 7 days; type: ADME, organism-based; conditions: in vivo; how it was run: as §2
[11] = Cmax in human adults with pulmonary tuberculosis at 600 mg administered twice daily for 7 days; type: ADME, organism-based; parameters: dose 600 mg; conditions: in vivo; how it was run: as §2
[12] = Tmax in human adults with pulmonary tuberculosis at 600 mg administered twice daily for 7 days; type: ADME, organism-based; conditions: in vivo; how it was run: as §2
[13] = system: Mycobacterium tuberculosis; assay: Antimicrobial activity against Mycobacterium tuberculosis in human adults with pulmonary tuberculosis at 600 mg administered daily for 7 days; type: functional; conditions: 168 h
[14] = system: Mycobacterium tuberculosis; assay: Antimicrobial activity against Mycobacterium tuberculosis in human adults with pulmonary tuberculosis at 600 mg administered twice for 7 days; type: functional; conditions: 168 h
[15] = Cmax in human adults with pulmonary tuberculosis at 600 mg administered once daily for 5 days; type: ADME, organism-based; parameters: dose 600 mg; conditions: in vivo; how it was run: as §2
[16] = fT>MIC in human adults with pulmonary tuberculosis at 600 mg administered once daily for 5 days; type: functional
How it was run: (§3)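 Steady-state plasma profiles after the fifth 600 mg dose, given once or twice daily, were fitted with a one-compartment population model. Concentrations were corrected to free drug assuming 31% protein binding. MIC came from each patient's pretreatment sputum isolate, tested by Bactec 460 and on Middlebrook 7H-10 agar. The result is the percent of the dosing interval with free drug above MIC.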

[17] = Cmax in human adults with pulmonary tuberculosis at 600 mg administered twice daily for 5 days; type: ADME, organism-based; parameters: dose 600 mg; conditions: in vivo; how it was run: as §2
[18] = fT>MIC in human adults with pulmonary tuberculosis at 600 mg administered twice daily for 5 days; type: functional; how it was run: as §3

## CC(=O)NC[C@H]1CN(c2ccc(N3CCOCC3)c(F)c2)C(=O)O1 [LINEZOLID]
Homo sapiens [1]
  ka: 1.5 h⁻¹
[2]
  k el at 168 h: 5.56e-05 s⁻¹
[3]
  half-life: 2.9 h
[4]
  CL/F: 118 mL/min
[5]
  Cmax: 14900 ng/mL
[6]
  Tmax: 1.5 h
Homo sapiens [7]
  ka: 2.7 h⁻¹
[8]
  k el at 168 h: 5.56e-05 s⁻¹
[9]
  half-life: 4.6 h
[10]
  CL/F: 80 mL/min
[11]
  Cmax: 19400 ng/mL
[12]
  Tmax: 1 h
[13]
  MIC: 1 µg/mL (≈ 2.96 µM)
[14]
  MIC: 0.5 µg/mL (≈ 1.48 µM)
[15]
  Cmax: 10300 ng/mL
[16]
  fT>MIC: 62.8%
[17]
  Cmax: 13400 ng/mL
[18]
  fT>MIC: 100%
